This is an account of results in ChEMBL document CHEMBL4014308, “Amphiphilic Tobramycin-Lysine Conjugates Sensitize Multidrug Resistant Gram-Negative Bacteria to Rifampicin and Minocycline” (J Med Chem, 2017).

Data set [1] has as its system Escherichia coli. The data set can be described thus: Antibacterial activity against amikacin-resistant Escherichia coli isolate CAN-ICU 63074 after 18 hrs by microtiter dilution assay. Format: functional. The note with it: isolate CAN-ICU 63074, 18 h. A digest of the protocol: (§1)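 Broth microdilution following CLSI guidelines. An overnight culture was adjusted to 0.5 McFarland in saline, then diluted 1:50 in Mueller-Hinton broth. This inoculum was added in equal volume to 2-fold serial dilutions of agent in MHB and incubated 18 h at 37 °C. MIC was the lowest concentration with no visible growth.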

Data set [2] relates to Klebsiella pneumoniae. The data set is described as follows: Synergistic antibacterial activity against multidrug-resistant Klebsiella pneumoniae 116381 after 18 hrs in presence of minocycline by checkerboard assay. Conditions: Klebsiella pneumoniae, 116381, 18 h. Type of data set: functional. The method, boiled down: (§2)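 Checkerboard in Mueller-Hinton broth: antibiotic serially diluted along one axis and adjuvant along the other (10 × 7 matrix). Inoculum was overnight culture set to 0.5 McFarland in saline, then diluted 1:50 in broth. Incubated 18 h at 37 °C. MIC was the lowest concentration with no growth. FIC index is the sum of both FICs (combination concentration ÷ MIC alone); ≤0.5 counted as synergy.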

For data set [3], the system named is Staphylococcus aureus. The data set is described as follows: Antibacterial activity against methicillin resistant Staphylococcus aureus ATCC 33592 after 18 hrs by microtiter dilution assay. Type of data set: functional. The note with it: ATCC 33592, 18 h. A digest of the protocol:
as §1

Data set [4] deals with Pseudomonas aeruginosa. The data set can be described thus: Potentiation of rifampicin-induced antibacterial activity against multidrug/extremely drug-resistant/colistin-susceptible Pseudomonas aeruginosa isolate P262-101856 infected in Galleria mellonella assessed as mortality at 12.5 to 37.5 mg/kg after 24 hrs relative to control. Format: functional. The method, boiled down: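 Galleria mellonella larvae (~250 mg, used within 7 days), 15 per group, injected with 10 µL XDR P262 at 1.0×10^3 CFU/mL in PBS. PBS vehicle control. Survival scored over 24 h at 37 °C.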

Data set [5] concerns Pseudomonas aeruginosa. The data set is described as follows: Potentiation of rifampicin-induced antibacterial activity against multidrug/extremely drug-resistant/colistin-resistant Pseudomonas aeruginosa isolate 101243 assessed as fold reduction in rifampicin MIC at 4 ug/ml after 18 hrs by checkerboard assay relative to control. Format: functional. The method, boiled down:
(§3)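 Checkerboard in Mueller-Hinton broth, 10 × 7 matrix, with the adjuvant held at 4 µg/mL. Inoculum from a 0.5 McFarland suspension diluted 1:50; 18 h at 37 °C. Antibiotic MIC (lowest concentration with no growth) with adjuvant is compared with the antibiotic MIC alone, giving a fold reduction.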

Data set [6] deals with Pseudomonas aeruginosa. The data set can be described thus: Antibacterial activity against gentamicin-resistant Pseudomonas aeruginosa isolate CAN-ICU 62308 after 18 hrs by microtiter dilution assay. Type of data set: functional. The note with it: isolate CAN-ICU 62308, 18 h. A digest of the protocol: as §1
Data set [7] relates to Pseudomonas aeruginosa. The data set is described as follows: Antibacterial activity against multidrug/extremely drug-resistant/colistin-resistant Pseudomonas aeruginosa isolate 91433 after 18 hrs by microtiter dilution assay. Format: functional. The note with it: isolate 91433, 18 h. A digest of the protocol: as §1
In data set [8] the test system is Enterobacter cloacae. The data set is described as follows: Synergistic antibacterial activity against multidrug-resistant Enterobacter cloacae 117029 after 18 hrs in presence of minocycline by checkerboard assay. Type of data set: functional. The note with it: Enterobacter cloacae, 117029, 18 h. A digest of the protocol: (§4)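 Checkerboard in MHB with a 10 × 7 matrix: antibiotic serially diluted along one axis, adjuvant along the other. Inoculum was a 1:50 dilution of a 0.5 McFarland suspension, incubated 18 h at 37 °C and read on a plate reader. Each FIC is the concentration in a no-growth well divided by the MIC alone; FIC index is their sum, with ≤0.5 taken as synergy.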

Data set [9] relates to Escherichia coli. The data set is described as follows: Antibacterial activity against gentamicin/tobramycin/ciprofloxacin-resistant Escherichia coli isolate CANWARD-2011 97615 harboring AAC3-2A after 18 hrs by microtiter dilution assay. Type of data set: functional. The note with it: isolate CANWARD-2011 97615, 18 h. The method, boiled down: as §1
Data set [10] relates to Pseudomonas aeruginosa. The data set can be described thus: Potentiation of rifampicin-induced antibacterial activity against multidrug/extremely drug-resistant/colistin-susceptible Pseudomonas aeruginosa isolate 101885 assessed as fold reduction in rifampicin MIC at 4 ug/ml after 18 hrs by checkerboard assay relative to control. Format: functional. The method, boiled down: as §3

In data set [11] the test system is Pseudomonas aeruginosa. The data set is described as follows: Potentiation of rifampicin-induced bactericidal activity against Pseudomonas aeruginosa PAO1 at 0.125 times antibacterial MIC after 90 mins. Type of data set: functional. The method, boiled down:
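Combination time-kill in PAO1 (LB, 37 °C). Aliquots taken at 0–360 min, serially diluted in PBS, plated on LB agar, and CFU counted after 20 h at 37 °C.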

The test system of data set [12] is Pseudomonas aeruginosa. The data set is described as follows: Synergistic antibacterial activity against Pseudomonas aeruginosa PAO1 after 18 hrs in presence of vancomycin by checkerboard assay. Type of data set: functional. Conditions: PAO1, 18 h. A digest of the protocol:
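Checkerboard in MHB: antibiotic diluted along one axis and adjuvant along the other (10 × 7 matrix). Inoculum was a 1:50 dilution in MHB of a 0.5 McFarland saline suspension; incubated 18 h at 37 °C. Each FIC = concentration in the no-growth well divided by the MIC alone; FIC index = sum of both FICs. ≤0.5 synergy, 0.5–4 no interaction, ≥4 antagonism.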

Data set [13] is described as follows: Cytotoxicity against human JIMT1 cells assessed as cell viability at 20 uM after 48 hrs by MTS assay relative to control. Format: cell-based, JIMT-1. The note with it: read-out: Activity. A digest of the protocol:
(§5)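 DU145 and JIMT-1 grown in DMEM with 10% FBS and penicillin/streptomycin at 37 °C, 5% CO2. 7500–9000 cells/well were seeded for 24 h, then treated at 2.5–30 µM (final) for 48 h. MTS reagent (20% v/v) added for 4 h and OD read at 490 nm after blank subtraction; viability expressed relative to vehicle control.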

Data set [14] concerns Acinetobacter baumannii. The data set is described as follows: Potentiation of minocycline-induced antibacterial activity against multidrug-resistant Acinetobacter baumannii 110193 at 4 ug/ml after 18 hrs by checkerboard assay. Format: functional. The method, boiled down: (§6)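 Checkerboard in Mueller-Hinton broth: antibiotic serially diluted along one axis and adjuvant along the other (10 × 7 matrix). Inoculum from a 0.5 McFarland saline suspension diluted 1:50 in MHB; 18 h at 37 °C, then plate read. MIC is the lowest concentration with no growth. FIC of each agent is its concentration in a no-growth well divided by its MIC alone; FIC index is the sum of both. FIC index ≤0.5 counts as synergy.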

The subject of data set [15] is Pseudomonas aeruginosa. The data set is described as follows: Potentiation of erythromycin-induced antibacterial activity against Pseudomonas aeruginosa PAO1 at 4 ug/ml after 18 hrs by checkerboard assay. Format: functional. A digest of the protocol: as §6
Data set [16] in a line: Cytotoxicity against human DU145 cells assessed as cell viability at 20 uM after 48 hrs by MTS assay relative to control. Type of data set: cell-based, DU-145. Conditions: read-out: Activity. A digest of the protocol: as §5
For data set [17], the system named is Pseudomonas aeruginosa. The data set can be described thus: Potentiation of kanamycin A-induced antibacterial activity against Pseudomonas aeruginosa PAO1 at 4 ug/ml after 18 hrs by checkerboard assay. Format: functional. The method, boiled down:
as §6

Data set [18] has as its system Acinetobacter baumannii. The data set can be described thus: Potentiation of minocycline-induced antibacterial activity against multidrug-resistant Acinetobacter baumannii AB030 at 4 ug/ml after 18 hrs by checkerboard assay. Type of data set: functional. The method, boiled down: as §6
The subject of data set [19] is Klebsiella pneumoniae. The data set is described as follows: Synergistic antibacterial activity against multidrug-resistant Klebsiella pneumoniae 116381 after 18 hrs in presence of rifampicin by checkerboard assay. Conditions: Klebsiella pneumoniae, 116381, 18 h. Type of data set: functional. The method, boiled down: as §2
In data set [20] the test system is Acinetobacter baumannii. The data set is described as follows: Potentiation of rifampicin-induced antibacterial activity against multidrug-resistant Acinetobacter baumannii AB027 at 4 ug/ml after 18 hrs by checkerboard assay. Type of data set: functional. The method, boiled down:
as §6

Data set [21] has as its system Acinetobacter baumannii. The data set is described as follows: Synergistic antibacterial activity against multidrug-resistant Acinetobacter baumannii AB030 after 18 hrs in presence of rifampicin by checkerboard assay. Type of data set: functional. Conditions: AB030, 18 h. A digest of the protocol:
as §4

Data set [22] has as its system Pseudomonas aeruginosa. The data set is described as follows: Potentiation of rifampicin-induced antibacterial activity against multidrug/extremely drug-resistant/colistin-resistant Pseudomonas aeruginosa isolate 91433 assessed as fold reduction in rifampicin MIC at 4 ug/ml after 18 hrs by checkerboard assay relative to control. Format: functional. A digest of the protocol:
as §3

SMILES strings stand for the structures. Calls of active or inactive are those of the source. The rule behind the calls is not given here.

As for `Cl.Cl.Cl.Cl.Cl.Cl.Cl.NCCCC[C@H](N)C(=O)N(CCCCCCCCCCCCO[C@@H]1[C@@H](O[C@H]2O[C@H](CO)[C@@H](O)[C@H](N)[C@H]2O)[C@H](N)C[C@H](N)[C@H]1O[C@H]1O[C@H](CN)[C@@H](O)C[C@H]1N)Cc1c2ccccc2c(Cl)c2ccccc12`, the minimum inhibitory concentration (MIC) in [1] was 16 µg/mL; in data set [2], 16 µg/mL; in data set [3] it was 8 µg/mL; in data set [6], 16 µg/mL; in data set [7], 8 µg/mL; in data set [8] it was 8 µg/mL. Further, the MIC in data set [9] was determined as 32 µg/mL; in [12] it was 4 µg/mL; in data set [19], 4 µg/mL; in [21] it was 8 µg/mL. Moreover, the mortality in data set [4] came out at 100%. The entries for the “fold change (FC)” value in data set [5], in data set [10] and in data set [22] were 32, 128 and 8, respectively. The result in data set [11] was Active. Also, the viability at 48 h, 20 µM in [13] and in data set [16] was over 50% throughout. In addition, the “fractional inhibitory concentration index (FICI)” value is 0.63 in [14]; 0.156 in data set [15]; 1.016 in data set [17]; 0.375 in data set [18]; 0.079 in data set [20].
